Experiments:
[1] = tested on: Caco-2; test: Critical Micelle Concentration (CMC) determined by fluorescence assay using DPH as a probe; format: functional, Homo sapiens
Summary of the method: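 Aqueous phosphocholine solutions over a concentration range received DPH (1 µL of 10 mM stock in THF per 2 mL). They were held 30 min in the dark at room temperature, then fluorescence was read (ex 365, em 460 nm). CMC was taken as the intersection of linear fits below and above the intensity inflection; mean of triplicates.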

[2] = Concentration to decrease mitochondrial dehydrogenase vs concentration to decrease TEER (IC50/EC50); format: functional
Summary of the method: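 Ratio of two values measured on Caco-2 cells (passage 45–55). IC50: cells grown 96 h, exposed 20 min to phospholipid in HBSS, MTT added for 120 min more, SDS/HCl-isobutanol stop, absorbance 590 nm. EC50: 20–22-day monolayers (TEER 600–800 Ω·cm²), 20 min apical exposure in HBSS at room temperature, 50% TEER fall vs untreated. Triplicates.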

[3] = tested on: Caco-2; test: Increase in the mannitol flux by 10-fold (EC10x) of the control value; format: functional, Homo sapiens
Summary of the method: (§1)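 Caco-2 monolayers on filters, TEER 600–800 Ω·cm². Enhancer at 0.01–5.0 mM in HBSS applied apically for 20 min, then washed out. Apical side then given 0.1 mM [3H]mannitol, 37 °C, sink conditions. Basolateral samples taken at 20, 40, 60 and 90 min and counted by liquid scintillation. EC10x = concentration raising mannitol permeability 10-fold over control; triplicate.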

[4] = tested on: Caco-2; test: Decrease in the trans-epithelial electrical resistance(TEER) in Caco-2 cell monolayers; format: functional, cell-based; settings: Homo sapiens
Summary of the method: (§2)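 Caco-2 cells (passage 45–55) grown on 1.0 cm² polycarbonate filters for 20–22 days and equilibrated 1 h in HBSS (25 mM HEPES, 25 mM glucose, pH 7.4) at 37 °C; monolayers with TEER 600–800 Ω·cm² used. Compound applied apically in HBSS at various concentrations for 20 min at room temperature. TEER read by voltohmmeter, blank filter subtracted. EC50 = concentration cutting TEER 50% versus untreated; triplicate, mean ± SD.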

[5] = tested on: Caco-2; test: Concentration to decrease the transepithelial electrical resistance (TEER) in Caco-2 cell monolayers; format: functional, cell-based; settings: Homo sapiens; summary of the method: as §2
[6] = tested on: Caco-2; test: Concentration to increase the mannitol flux by 10-fold (EC10x) of the control value; format: functional, Homo sapiens; summary of the method: as §1

SMILES | CMC [1] [µM] | Potency index [2] | EC10x [3] [mM] | EC50 [4] [µM] | EC50 [5] [µM] | EC10x [6] [mM]
CCCCCCCCCC(=O)NCC(COP(=O)([O-])OCC[N+](C)(C)C)OCCCC (centres undefined) | 1170 | 1.24 | >5 | 3190 | – | –
CCCCOC(CNC(=O)CCC)COP(=O)([O-])OCC[N+](C)(C)C (centres undefined) | – | – | >5 | > 5000 | – | –
CCCCCCCC(=O)NCC(COP(=O)([O-])OCC[N+](C)(C)C)OCCCC (centres undefined) | – | – | >5 | > 5000 | – | –
CCCCCCCCCC(=O)NCC(COP(=O)([O-])OCC[N+](C)(C)C)OCCCCCCCC (centres undefined) | 55.3 | 1.27 | – | – | 300 | 1.21
CCCCCCCC(=O)NCC(COP(=O)([O-])OCC[N+](C)(C)C)OCCCCCC (centres undefined) | – | – | >5 | > 5000 | – | –
CCCCCCCCCC(=O)NCC(COP(=O)([O-])OCC[N+](C)(C)C)OCCCCCC (centres undefined) | – | 2.38 | 0.73 | 420 | – | –
CCCCCCCCCCCCCCCCOC(CNC(=O)CCCCC)COP(=O)([O-])OCC[N+](C)(C)C (centres undefined) | – | 0.93 | 1.35 | 300 | – | –
CCCCCCCCCCCCCCCC(=O)NCC(COP(=O)([O-])OCC[N+](C)(C)C)OCCCCCCCCCC (centres undefined) | – | – | >2 | > 2000 | – | –
CCCCCCCCCCCCCCCC(=O)NCC(COP(=O)([O-])OCC[N+](C)(C)C)OCCCCCCCCCCCC (centres undefined) | – | – | >1 | > 1000 | – | –
CCCCCCCCCCCCCCOC(CNC(=O)CCCCCCCCC)COP(=O)([O-])OCC[N+](C)(C)C (centres undefined) | – | – | >2 | > 2000 | – | –
CCCCCCCCCCCCCCCCOC(CNC(=O)CCCCCCCCCCC)COP(=O)([O-])OCC[N+](C)(C)C (centres undefined) | – | – | >0.5 | > 500 | – | –
CCCCCCCCCCCCCCCCOC(CNC(C)=O)COP(=O)([O-])OCC[N+](C)(C)C (centres undefined) | – | 1.43 | 0.35 | 70 | – | –
CCCCCCCCCCCCCCCC(=O)NCC(COP(=O)([O-])OCC[N+](C)(C)C)OCCCC (centres undefined) | – | 1.11 | 0.48 | 90 | – | –
CCCCCCCCCCCCCCCCOC(CNC(=O)CCCCCCCCC)COP(=O)([O-])OCC[N+](C)(C)C (centres undefined) | – | – | >2 | > 2000 | – | –
CCCCCCCCCCCCCCCC(=O)NCC(COP(=O)([O-])OCC[N+](C)(C)C)OCCCCCC (centres undefined) | – | 0.6 | 1.61 | 520 | – | –
CCCCCCCCCCCCCCCCCCOC(CNC(C)=O)COP(=O)([O-])OCC[N+](C)(C)C (centres undefined) | – | 1.11 | 0.34 | 90 | – | –
CCCCCCCCCCCC(=O)NCC(COP(=O)([O-])OCC[N+](C)(C)C)OCCCCCC (centres undefined) | – | 0.84 | 1.01 | 190 | – | –
CCCCCCCCCCCCCCCC(=O)NCC(COP(=O)([O-])OCC[N+](C)(C)C)OCCCCCCCC (centres undefined) | – | – | >5 | > 5000 | – | –
CCCCCCCCCCCCCC(=O)NCC(COP(=O)([O-])OCC[N+](C)(C)C)OCC (centres undefined) | 148 | 2 | 0.89 | 80 | – | –
CCCCCCCCCCCCOC(CNC(C)=O)COP(=O)([O-])OCC[N+](C)(C)C (centres undefined) | – | 1.72 | 4.27 | 780 | – | –
CCCCCCCCCCCCCCCCCC(=O)NCC(COP(=O)([O-])OCC[N+](C)(C)C)OCCCCCCCC (centres undefined) | – | – | >5 | > 5000 | – | –
CCCCCCCCCCCCOC(CNC(=O)CCCCCCCCC)COP(=O)([O-])OCC[N+](C)(C)C (centres undefined) | – | 1.92 | >3 | 1040 | – | –

— ChEMBL document CHEMBL1135487, “Structure-activity relationship for enhancement of paracellular permeability across Caco-2 cell monolayers by 3-alkylamido-2-alkoxypropylphosphocholines” (J Med Chem, 2002)
